Experimental data as given in ChEMBL document CHEMBL4118283, “Discovery of a novel 2-(1H-pyrazolo[3,4-b]pyridin-1-yl)thiazole derivative as an EP1 receptor antagonist and in vivo studies in a bone fracture model” (Bioorg Med Chem Lett, 2018).
Blank lines part the entries; values can stand above or below the compound they belong to. Calls of active or inactive are those of the source. The rule behind the calls is not given here.

Key:
[1] = molecular target: T1, Prostaglandin E2 receptor EP1 subtype (Homo sapiens) (UniProt P34995); assay: Antagonist activity at EP1 receptor (unknown origin) at 100 nM by reporter gene assay relative to control; assay type: functional
T1 sequence (whole entry): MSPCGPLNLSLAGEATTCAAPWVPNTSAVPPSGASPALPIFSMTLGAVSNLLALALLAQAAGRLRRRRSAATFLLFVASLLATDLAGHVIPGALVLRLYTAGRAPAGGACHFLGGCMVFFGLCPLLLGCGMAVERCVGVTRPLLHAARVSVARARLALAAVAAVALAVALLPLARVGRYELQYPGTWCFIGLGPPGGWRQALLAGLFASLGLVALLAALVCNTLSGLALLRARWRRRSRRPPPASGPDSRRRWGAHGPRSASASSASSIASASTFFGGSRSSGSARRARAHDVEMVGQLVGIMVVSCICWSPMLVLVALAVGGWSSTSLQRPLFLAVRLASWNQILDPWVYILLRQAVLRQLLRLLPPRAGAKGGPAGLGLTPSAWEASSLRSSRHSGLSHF

[2] = molecular target: T2, Prostaglandin E2 receptor EP1 subtype (Homo sapiens, UniProt P34995); assay: Antagonist activity at EP1 receptor (unknown origin) by reporter gene assay; assay type: functional
T2 sequence (P34995 whole entry): T1 sequence (whole entry)

[3] = Permeability in MDCK cells; assay type: ADME, cell-based, Canis lupus familiaris; details: dog, read-out: permeability
[4] = Intrinsic clearance in human; assay type: ADME, organism-based; details: in vivo
[5] = Intrinsic clearance in rat; assay type: ADME, organism-based; details: in vivo
[6] = Cmax in Sprague-Dawley rat at 10 to 100 mg/kg, po by LC-MS/MS analysis; assay type: ADME, organism-based; details: in vivo
In short: (§1)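 Single oral dose of 10, 30 or 100 mg/kg to 7-week-old female Sprague–Dawley rats (n = 3), vehicle 10% v/v DMSO, 5% v/v Cremophor EL, 85% v/v water. Subclavian-vein blood drawn at 0.5, 1, 2, 4, 8 and 24 h post dose; plasma separated by centrifugation and drug measured by LC-MS/MS.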

[7] = system: Rattus norvegicus; assay: AUC (0 to 8 hrs) in Sprague-Dawley rat at 10 to 100 mg/kg, po by LC-MS/MS analysis; assay type: ADME, organism-based; details: in vivo; in short: as §1
[8] = molecular target: T2, Prostaglandin E2 receptor EP1 subtype; assay: Binding affinity to EP1 receptor (unknown origin) by binding assay
[9] = Drug uptake in Sprague-Dawley rat plasma at 30 mg/kg, po bid for 4 weeks by LC-MS/MS analysis; assay type: ADME, organism-based; details: in vivo, 672 h
In short: (§2)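 Sprague–Dawley rats with femoral fractures dosed orally for 28 days (30 mg/kg once daily, 30 mg/kg twice daily, or 100 mg/kg once daily). Subclavian-vein blood taken 30 min before dosing (trough) or 1 h after dosing on days 1, 2, 3, 7, 14, 21 and 28; plasma drug measured by LC-MS/MS.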

[10] = Cmax in Sprague-Dawley rat at 10 mg/kg, po by LC-MS/MS analysis; assay type: ADME, organism-based; design: dose 10 mg/kg, route oral; details: in vivo; in short: as §1
[11] = molecular target: Prostaglandin E2 receptor EP2 subtype (Homo sapiens, UniProt P43116); assay: Binding affinity to EP2 receptor (unknown origin)
[12] = Cmax in Sprague-Dawley rat at 100 mg/kg, po by LC-MS/MS analysis; assay type: ADME, organism-based; design: dose 100 mg/kg, route oral; details: in vivo; in short: as §1
[13] = Drug uptake in Sprague-Dawley rat plasma at 30 mg/kg, po qd for 4 weeks by LC-MS/MS analysis; assay type: ADME, organism-based; details: in vivo, 672 h; in short: as §2
[14] = molecular target: Prostaglandin E2 receptor EP4 subtype (Homo sapiens, UniProt P35408); assay: Binding affinity to EP4 receptor (unknown origin)
[15] = Protein binding in Sprague-Dawley rat plasma at 10 to 100 mg/kg, po by LC-MS/MS analysis; assay type: ADME, organism-based; details: read-out: PPB (converted)
[16] = system: Rattus norvegicus; assay: Osteogenic activity in Sprague-Dawley rat drill-hole femoral fracture model assessed as callus formation at 30 mg/kg, po bid for 28 days; assay type: functional, organism-based; details: in the assay text read “closed” for “drill-hole”
In short: (§3)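 Closed mid-diaphyseal femur fracture in 8-week-old Sprague–Dawley rats under ip pentobarbital (50 mg/kg). Medial parapatellar arthrotomy, 1 mm drill hole at intercondylar fossa, 21-gauge needle inserted through the medullary canal, fracture by three-point bending. Oral drug or 0.5% MC vehicle given for 28 days. Radiographs at 0, 7, 14, 21, 28 days; outer hard callus area traced by image analysis.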

[17] = system: Salmonella typhimurium; assay: Mutagenicity in Salmonella typhimurium by Ames test; assay type: toxicity, organism-based; details: salmonella enterica subsp. enterica serovar typhimurium
[18] = system: Rattus norvegicus; assay: Osteogenic activity in Sprague-Dawley rat drill-hole femoral fracture model assessed as callus formation at 100 mg/kg, po qd for 28 days; assay type: functional, organism-based; details: in the assay text read “closed” for “drill-hole”; in short: as §3
[19] = Oral bioavailability in Sprague-Dawley rat at 10 to 100 mg/kg by LC-MS/MS analysis; assay type: ADME, organism-based; details: in vivo
[20] = Cmax in Sprague-Dawley rat at 30 mg/kg, po by LC-MS/MS analysis; assay type: ADME, organism-based; design: dose 30 mg/kg, route oral; details: in vivo; in short: as §1
[21] = Drug uptake in Sprague-Dawley rat plasma at 100 mg/kg, po qd for 4 weeks by LC-MS/MS analysis; assay type: ADME, organism-based; details: in vivo, 672 h; in short: as §2
[22] = system: Rattus norvegicus; assay: Osteogenic activity in Sprague-Dawley rat drill-hole femoral fracture model assessed as callus formation at 30 mg/kg, po qd for 28 days; assay type: functional, organism-based; details: in the assay text read “closed” for “drill-hole”; in short: as §3
[23] = molecular target: T3, Prostaglandin E2 receptor EP3 subtype (Homo sapiens, UniProt P43115); assay: Binding affinity to EP3 receptor (unknown origin)
T3 sequence (P43115 whole entry): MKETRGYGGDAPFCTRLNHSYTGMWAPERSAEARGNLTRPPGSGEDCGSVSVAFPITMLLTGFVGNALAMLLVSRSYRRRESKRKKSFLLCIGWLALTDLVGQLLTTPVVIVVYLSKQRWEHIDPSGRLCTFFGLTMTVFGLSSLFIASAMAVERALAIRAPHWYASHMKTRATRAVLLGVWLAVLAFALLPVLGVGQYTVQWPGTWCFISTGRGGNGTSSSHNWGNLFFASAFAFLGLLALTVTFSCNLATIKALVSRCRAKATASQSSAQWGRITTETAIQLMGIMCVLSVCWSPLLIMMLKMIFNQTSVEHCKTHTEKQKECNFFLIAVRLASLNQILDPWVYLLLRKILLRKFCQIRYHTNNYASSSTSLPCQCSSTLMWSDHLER

[24] = Drug uptake in Sprague-Dawley rat plasma at 100 mg/kg, po after 24 hrs by LC-MS/MS analysis; assay type: ADME, organism-based; details: in vivo; in short: as §1

Sequence of Prostaglandin E2 receptor EP4 subtype (P35408 whole entry): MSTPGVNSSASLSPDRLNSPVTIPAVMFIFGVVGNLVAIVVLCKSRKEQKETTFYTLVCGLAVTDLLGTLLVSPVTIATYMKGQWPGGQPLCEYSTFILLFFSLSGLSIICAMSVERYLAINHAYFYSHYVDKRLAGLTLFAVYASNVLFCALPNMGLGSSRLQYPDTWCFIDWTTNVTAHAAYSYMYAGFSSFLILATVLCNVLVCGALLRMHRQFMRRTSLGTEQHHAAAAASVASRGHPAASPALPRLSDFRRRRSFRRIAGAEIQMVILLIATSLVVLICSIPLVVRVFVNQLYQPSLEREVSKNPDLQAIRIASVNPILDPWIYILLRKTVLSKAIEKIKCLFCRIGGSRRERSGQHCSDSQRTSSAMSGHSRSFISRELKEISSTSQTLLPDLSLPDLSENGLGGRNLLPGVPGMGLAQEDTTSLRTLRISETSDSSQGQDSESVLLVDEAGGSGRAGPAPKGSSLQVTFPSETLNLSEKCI
Sequence of Prostaglandin E2 receptor EP2 subtype (P43116 whole entry): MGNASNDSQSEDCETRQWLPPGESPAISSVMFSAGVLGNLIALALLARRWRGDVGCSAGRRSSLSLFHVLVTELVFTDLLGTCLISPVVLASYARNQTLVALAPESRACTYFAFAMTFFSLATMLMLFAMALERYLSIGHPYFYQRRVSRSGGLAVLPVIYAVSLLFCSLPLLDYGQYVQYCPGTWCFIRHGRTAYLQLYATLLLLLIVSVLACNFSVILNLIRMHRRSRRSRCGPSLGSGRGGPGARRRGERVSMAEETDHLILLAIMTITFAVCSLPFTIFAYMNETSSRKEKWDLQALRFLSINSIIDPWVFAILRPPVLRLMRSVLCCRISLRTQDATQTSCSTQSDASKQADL

inhibition [1]: 11%
Compound: O=C(O)c1csc(-n2nc(-c3ccccc3)c3ccc(N4CCCC4)nc32)n1

IC50 [2]: 40 nM
Compound: O=C(O)c1csc(-n2nc(-c3ccccc3)c3ccc(N4CCC4)nc32)n1

Papp [3]: 19.7 ×10⁻⁶ cm/s
CLint scaled [4]: 48 mL/min/kg
CLint scaled [5]: 111 mL/min/kg
IC50 [2]: 12 nM
Compound: O=C(O)c1csc(Cn2nc(-c3ccccc3)c3ccc(C(F)(F)F)cc32)n1

Papp [3]: 39 ×10⁻⁶ cm/s
CLint scaled [4]: 146 mL/min/kg
CLint scaled [5]: 232 mL/min/kg
IC50 [2]: 0.7 nM
Compound: O=C(O)c1csc(-n2nc(C3=CCCCO3)c3ccc(C(F)(F)F)cc32)n1

Cmax [6]: 5.34 µM
AUC [7]: 9.27 microM/L.hr
Compound: O=C(O)c1csc(-n2nc(-c3ccccc3)c3ccc(C(F)(F)F)cc32)n1

Papp [3]: 23.5 ×10⁻⁶ cm/s
Ki [8]: 8.7 nM
Drug uptake [9]: Active
Cmax [10]: 24.8 µM
Ki [11]: > 8700 nM
Cmax [12]: 179 µM
Cmax [6]: 2.62 µM
Drug uptake [13]: Active
CLint scaled [4]: 70 mL/min/kg
Ki [14]: > 2700 nM
fraction unbound [15]: 0.026
CLint scaled [5]: 94 mL/min/kg
bioavailability [19]: 26%
Cmax [20]: 75.1 µM
AUC [7]: 5.71 microM/L.hr
Drug uptake [21]: Active
IC50 [2]: 0.3 nM
Ki [23]: > 5000 nM
Drug uptake [24]: Active
Compound: O=C(O)c1csc(-n2nc(-c3ccccc3)c3ccc(C(F)(F)F)nc32)n1
Activity [16]: Active
Activity [17]: Non-Toxic
Activity [18]: Active
Activity [22]: Active

IC50 [2]: 12 nM
Compound: O=C(O)c1csc(-n2nc(-c3ccccc3)c3ncc(C(F)(F)F)cc32)n1

IC50 [2]: 12 nM
Compound: CN(C)c1ccc2c(-c3ccccc3)nn(-c3nc(C(=O)O)cs3)c2n1
